# Source: PMC3609526 (Diabetes Care, 2013)
# Experiment: Euglycemic clamp study: pharmacodynamics by glucose infusion rate
# Type: in vivo, human (type 1 diabetic patients)
# Details: for GIR tmax50 (time to reach 50% of maximum GIR) / GIR tmax (time to reach maximum GIR): euglycemic clamp, 12 patients, mean ± SD
# Procedure, shortened: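 Crossover design with a 5–21 d washout, in fasting C-peptide-negative patients. During a 3–7 h run-in, IV human insulin/glucose held plasma glucose at 5.5 ± 1.1 mmol/L, with insulin tapered off over the last hour. At time 0, a fast-acting insulin analogue was injected into abdominal s.c. fat. Variable 10% glucose then ran for 8 h. Arterialized venous glucose (arm warmed at 55°C) was measured every 5–10 min in duplicate, and GIR AUC was calculated.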
# [1] = 9 × 2 IU dispersed s.c. boluses
substance,measurement,setting,value
insulin aspart,GIR tmax50 (time to reach 50% of maximum GIR),1 × 18 IU single s.c. bolus,49 ± 16 min
same,GIR tmax (time to reach maximum GIR),1 × 18 IU single s.c. bolus,127 ± 93 min
same,GIR tmax50 (time to reach 50% of maximum GIR),[1],38 ± 9 min
same,GIR tmax (time to reach maximum GIR),[1],68 ± 33 min
same,shortening of time to reach maximum GIR,9 × 2 IU vs. 1 × 18 IU,~50%
